Measured values of several laboratories.
Lines come from different studies, so protocols differ.

| Compound | species | sample | route | dose | setting | measurement | value |
| --- | --- | --- | --- | --- | --- | --- | --- |
| N=C(N)NCCC[C@@H](NC(=O)[C@@H](N)Cc1ccccc1)C(=O)N[C@@H](Cc1ccccc1)C(=O)N[C@@H](CCCCN)C(N)=O | human | plasma | subcutaneous | 5 mg | patients | Cmax | 199 ng/mL |
| COc1ccc2[nH]cc(CCNc3nccc(Nc4cccc5c4ccn5C)n3)c2c1 | mouse | plasma | oral | 28.6 mg/kg |  | Tmax | 0.25 h |
| N=c1c2c(-c3ccccc3)c(-c3ccccc3)n(Cc3ccccc3)c2ncn1[C@H]1CC[C@H](O)CC1 | female minipig | plasma | intravenous | 0.25 mg/kg | single dose | Vd | 3.8 L/kg |
| c1cc([C@H]2CC[C@]3(CC2)OO[C@]2(O3)C3CC4CC(C3)CC2C4)ccc1OCCN1CCOCC1 | human | plasma | oral | 1200 mg | patients | Cmax | 1500 ng/mL |
| C[C@]12CC[C@H](n3ccnc3)CC1=CC[C@@H]1[C@@H]2CC[C@]2(C)C(n3cnc4ccccc43)=CC[C@@H]12.Cl.Cl | male CD-1 mouse | plasma | oral | 10 mg/kg |  | Tmax | 17.3 h |
| Cc1nc2c(=O)n(C)c(=O)nc-2n(C)n1 |  | Caco-2 |  |  |  | efflux ratio | 1 |
| COc1cc2c(c(OC)c1OC)-c1ccc(OC)c(=O)cc1[C@@H](NC(C)=O)CC2 |  | Caco-2 |  |  |  | efflux ratio | 24.5 |
| CC[C@H](C)[C@H](NC(=O)[C@H](CC(C)C)NC(=O)[C@H](Cc1c[nH]c2ccccc12)NC(=O)[C@H](CCC(N)=O)NC(=O)[C@@H](NC(=O)[C@H](Cc1ccccc1)NC(=O)[C@H](C)NC(=O)[C@H](CCCCNC(=O)COCCOCCNC(=O)COCCOCCNC(=O)CC[C@H](NC(=O)CCCCCCCCCCCCCCCCCCC(=O)O)C(=O)O)NC(=O)[C@H](CCC(N)=O)NC(=O)[C@H](C)NC(=O)[C@@H](NC(=O)[C@H](CCCCN)NC(=O)[C@H](CC(=O)O)NC(=O)[C@H](CC(C)C)NC(=O)C(C)(C)NC(=O)[C@@H](NC(=O)[C@H](CO)NC(=O)[C@H](Cc1ccc(O)cc1)NC(=O)[C@H](CC(=O)O)NC(=O)[C@H](CO)NC(=O)[C@@H](NC(=O)[C@H](Cc1ccccc1)NC(=O)[C@@H](NC(=O)CNC(=O)[C@H](CCC(=O)O)NC(=O)C(C)(C)NC(=O)[C@@H](N)Cc1ccc(O)cc1)[C@@H](C)O)[C@@H](C)O)[C@@H](C)CC)[C@@H](C)CC)C(C)C)C(=O)N[C@@H](C)C(=O)NCC(=O)NCC(=O)N1CCC[C@H]1C(=O)N[C@@H](CO)C(=O)N[C@@H](CO)C(=O)NCC(=O)N[C@@H](C)C(=O)N1CCC[C@H]1C(=O)N1CCC[C@H]1C(=O)N1CCC[C@H]1C(=O)N[C@@H](CO)C(N)=O | human | plasma | subcutaneous | 0.5 mg | patients | Cmax | 36 ng/mL |
